The chains are these.
B1: tRNA (parent)
chain: GUUCCGUUGGCGUAAUGGUAACGCGUCUCCCUCCUAAGGAGAAGACUGCGGGUUCGAGUCCCGUACGGAACG

Variants at the floor of the assay were thinned out.

In the data set the parent is B1. In words: yeast fitness relative to wild type (ratio to wild type); higher = fitter; tRNA-Arg(CCU), competitive growth, 37 C, YPD. The procedure, abridged: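 A pool of Saccharomyces cerevisiae strains, each with a tRNA-Arg(CCU) gene variant at the native genomic locus, was competed in YPD at 37°C for 24 hours across six parallel replicates. The variants had been chemically synthesised at a 3% per-site mutation rate over 69 sites, and gene amplicons before and after competition were read by 100-nucleotide paired-end sequencing. Darwinian fitness relative to wild type rested on changes in genotype frequencies. Genotypes required ≥ 100 starting reads, and estimates < 0.5 were set to 0.5.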
In the case of GUCCCGUUGGCGUAAUGGUAACGCGUCUCCCUCCUAUGGAGAAGACUGCGAGUUCGAGUCCUGUACGGAACG, the yeast fitness was ≤ 0.5.

As to GUCCCGUUGGCGUAAUGGUAACGCGUCUCCCUCCUAAGGAGUAGACUGCGGGUUCGAGUCCCAUACGGAACG, the yeast fitness was ≤ 0.5.

Turning to GUCCCGUUGGCGUUAUGGUAACGCGUCUCCCUCCUAAGGGGAAGACUGCGGGUUCGAGUCGCGUACGGAACG, the yeast fitness is 0.567.

Consider GUCCUGUCGGCGCAAUGGUAACGCGUCUUCCUCCUAAGGAGAAGAAUGCGGGUUCGAGUCCCGUUAGGAACG, for which the yeast fitness was ≤ 0.5.

Turning to GUCCCGUUGGCGUAAUGGUAACGCGUCUCCCUCCUAAGGAGAAGUCUGCGCGUUCGAGUCCCGUACGGAACG, the yeast fitness was 0.574.

In the case of GUCCCGUUGGCGUAAUGGUAACGCGUCUCCCUCCUUAGGAGAAGACUGCGGGUUCGAGUCCCGUACGGUACG, the yeast fitness was ≤ 0.5.

In the case of GUCCCGUUGGAGUAAUGGUAACGCGUCUCCAUCCUAAGGAGAAGACUGCGGGUUCGAGUCCCGUACUGAACG, the yeast fitness is ≤ 0.5.

With GUCCUGUUGGCGUAAUGGUAACGCGUCUCCCUCCUAAGGAGAAGACUGCGGGUUCGAGUCCCGUACGGAACG, the yeast fitness was determined as 0.836.

GUCCCGUUGGCGUAAUGGUAACGCGUCUCCCUCCUAAGGAGACGACUGCGGGUUCGAGUCCCGUACGGAACG: the yeast fitness amounted to 1.04.

For GUCCCGUUGGCGUAAUGGUAACGCGUCUCCCUCCUAAGGAGAAGCCUGUGGGUUCGAGUCCCGUACGGAACG, the yeast fitness amounted to 0.712.

GUCCCGUUGGCGUAAUGGUAACGUGUCUCCCUCCUAAGGAGAAGACUGCGGGUUCGAGUCCCGUACGGAACG: the yeast fitness was determined as 1.01.

On to GUCCCGUUGGGGUAAUGGUAACGCGUCUCCCUCCUAAGGAGCAGACUGUGGGUUCGAGUCCCGUACGGAACG, for which the yeast fitness was ≤ 0.5.

For the variant GUCCCGUUGGCGUCAUGGUAACGCGUCUCCCUCCUAAGGAGAACACUGCCGGUCAGAGUCCCGUACGGAACG, the yeast fitness is ≤ 0.5.

As for GUCCCGUUGGUGUAAUGGAAACGCGUCUCCCUCCUAAGGAGAUGACUGCGGGUUCGAGACCCAUACGGAACG, the yeast fitness is ≤ 0.5.

GUCCCGUUGGAGUAAUGGUAACGUGUCUCCCUCCUAAGGAGGAGACUGCGGGUUCGAGUCCCAUACGGAACG: the yeast fitness was ≤ 0.5.

Take GUCCGGUUGGCGUAAUCGUAACGCGUCUUCCUCCUAAGGAGAAGACUGCGGGUUCGAGUCCCGUACGGAACG: the yeast fitness is ≤ 0.5.

GUCCUGGUGGCGUAAUGGUAAUGCGUGUCCCUCCUAAGGAGAAGACUGCGGGUUCGAAUCCCGUACGGAACG: the yeast fitness is ≤ 0.5.

Regarding GUCCCGUUGGCGUAAUGGUAACGCGUCUCCCUCCUAAGGAGAAGUCUGGGGGUUCGAGUCCCGUACGGAACG, the yeast fitness stood at 0.678.

Regarding GUCCCGUUGGCGUCAUGGUAACGCGUCUCCCUCCUAAGGAGAAGACUGCGGGUUCGAGUCCCGUACGGAACG, the yeast fitness was 0.703.

With GUCCCGUUGGCGUAAUGGUAACGGGUCUCCUUCCUAAGGAGAAGACUGCGGGUUAGAGUCCCGUACGGAACG, the yeast fitness was ≤ 0.5.

In the case of GUCCCGUUGGCGUGAUGGUAACGCGUCUCGCUCCUAAGGAGACGACUGCGGGUUCGAGUCCCGUACGGAACG, the yeast fitness was ≤ 0.5.

Turning to GUCCCGUUGGCGUAAUGGUAAUGCGUCUCCCUCCUAAGGAGAAGACUGCGGGUUGGAGUCCCGAACGGAACG, the yeast fitness is ≤ 0.5.

For the variant GUCCCGUUGGAGUAAUGGUAACGCGUCUCCAUCCUAAGGAGAAGACUGGGGGUUCGACUCCCGUACGGAACG, the yeast fitness is ≤ 0.5.

With GUCACGUUGGCGUAAUGGUAACACGUCUCCGUCCUAAGGCGAAGACUGCGGGUUCGAGUCCCGUACGGAACG, the yeast fitness was ≤ 0.5.

With GUCCCGUUGGCGUAAUGGUUACGCGUCUCUCUCCUAGGGAGAAGACUGCGGGUUCGAGUCCCGUACGGAACG, the yeast fitness worked out at 0.633.

With GUCCCGUUGGCGUAAUGGUAACGCGUCUCCCUCCUAAGGAGACGACUGCGGGUUCGAGUCCCGUUCGGAACG, the yeast fitness turned out to be 0.604.

GUACCGUUGGCGUAAUGGUAACGCGUCUCCCUCCUAAGGAGAAGACGGCGGGUUCGAGUCCCGUACAGUACG: the yeast fitness is ≤ 0.5.

With GUCCCGUUGGCGUAAUGGUGACGCGUCUCCCUCCUAAGGAGAAGACCGCGGGUUCGAGUCCCGUACGGAACG, the yeast fitness came to 0.686.

Consider GUACCGUUGGCGUAAUGGUAACGCGUCUCCCUCCUAAGGAGAAGACUGCGGGUCCGAGUCCCGUACGGAACG, for which the yeast fitness is 0.777.

As for GUCCCGUUGGCGUAAUGGUAUCGCGUCUCCCUCCUAACGAGAAGACUGCGGGUUCGAGUCCCGUACGGAACG, the yeast fitness worked out at 0.668.

In the case of GUCCCGUUGGGGUAAUGGUAACGCGUCUCCCUCCUAAGGAGAAGACUGCGGGUUCGAGUCCCUUACGGAACG, the yeast fitness was ≤ 0.5.

In the case of GUCCCGUUGGCGUAAUGGUAUCGCGUCUCCCUCAUAAGGAGAAGACUGCGGAUUCGAGUCGCAUACGGAACG, the yeast fitness is ≤ 0.5.

For GUCCCGUUGGCGUAAUGGUGACGUGUCUCCCUCCUAAGGAGAAGACUGCGGAUUCGUGUCCAGUACGGAACG, the yeast fitness was ≤ 0.5.

Turning to GUCCGGUUAGGGUAAUGGUAACGCGUCUCCCUCCUAAGGAGAAGACUGCGGGUUCGAGUCCCGUAUGGAACG, the yeast fitness was ≤ 0.5.

Take GUCCGGUUGGCGUAAUGGUAACGCGUCUCCCUCCUAAGGAGAAGACUGCGCGUUCGAGUCCCGUACGGAACG: the yeast fitness was ≤ 0.5.

With GUCUCGUUGGCGUAAUGGUAACGCGUUUCACUCCUAAGGACAAGACUGAGGGUUGGAGUCACGUACGGAACG, the yeast fitness was ≤ 0.5.

For GUCCCGUUGGCGUAAUGGUAACGCGUCUCCCUCCUAAGGAGCAGACUGCGGGUUCGAGUCCCGUACGGCACG, the yeast fitness is 0.978.

The values above are taken from the RNAGym collection of RNA variant scans (doi:10.1126/science.aae0568).
